Source: ChEMBL document CHEMBL1153264, “(1,2,3-Triazol-4-yl)benzenamines: synthesis and activity against VEGF receptors 1 and 2” (Bioorg Med Chem Lett, 2009)

How the values were obtained:
[1] = target: T1, Vascular endothelial growth factor receptor 2 (Homo sapiens, UniProt P35968); test: Inhibition of VEGFR2 by HTRF assay in presence of 2 uM ATP
Summary of the method: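 HTRF kinase assay with KDR enzyme (3–4 ng) and biotinylated pGAT substrate. ATP added to start, 45 min at RT. Stopped with EDTA/KF buffer plus Eu-cryptate anti-phosphotyrosine antibody, 2 h RT, then HTRF read. IC50 from 10-point log concentration curves, mean of at least two duplicate runs.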

[2] = target: Vascular endothelial growth factor receptor 1 (Homo sapiens, UniProt P17948); test: Inhibition of VEGFR1 by HTRF assay
[3] = target: T1, Vascular endothelial growth factor receptor 2; test: Inhibition of VEGF-induced phosphorylation of VEGFR2 by cell-based ELISA
[4] = target: T1, Vascular endothelial growth factor receptor 2; test: Binding affinity to VEGFR2 at IC50 in presence of ATP
Summary of the method: (§1)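 ATP competition assay with VEGFR-2. Five concentrations of ³²P ATP across 0-100 µM, each incubated with enzyme for 45 min at RT. Inhibitor was absent or present at two fixed levels.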

[5] = target: T1, Vascular endothelial growth factor receptor 2; test: Binding affinity to VEGFR2 at IC90 in presence of ATP; summary of the method: as §1
[6] = target: Insulin-like growth factor 1 receptor (Homo sapiens) (UniProt P08069); test: Inhibition of IGF1R at 10 uM
[7] = target: Insulin receptor (Homo sapiens) (UniProt P06213); test: Inhibition of IR at 10 uM
[8] = target: Fibroblast growth factor receptor 1 (Homo sapiens) (UniProt P11362); test: Inhibition of FGFR1 at 10 uM
[9] = target: Receptor-type tyrosine-protein kinase FLT3 (Homo sapiens) (UniProt P36888); test: Inhibition of Flt3 at 10 uM
[10] = target: Epidermal growth factor receptor (Homo sapiens) (UniProt P00533); test: Inhibition of EGFR at 10 uM
[11] = target: Receptor tyrosine-protein kinase erbB-2 (Homo sapiens) (UniProt P04626); test: Inhibition of ErbB2 at 10 uM
[12] = target: Hepatocyte growth factor receptor (Homo sapiens) (UniProt P08581); test: Inhibition of c-Met at 10 uM
[13] = target: Macrophage-stimulating protein receptor (Homo sapiens) (UniProt Q04912); test: Inhibition of Ron at 10 uM
[14] = Inhibition of PKA at 10 uM
[15] = target: Glycogen synthase kinase-3 beta (Homo sapiens) (UniProt P49841); test: Inhibition of GSK3-beta at 10 uM
[16] = target: Bcr/Abl fusion protein (Homo sapiens) (UniProt P00519+P11274); test: Inhibition of Bcr-Abl at 10 uM; assay type: protein assay
[17] = Inhibition of Bcr-Abl T315 mutant at 10 uM
[18] = target: Cyclin-dependent kinase 1 (Homo sapiens) (UniProt P06493); test: Inhibition of Cdk1 at 10 uM
[19] = target: Cyclin-dependent kinase 2 (Homo sapiens) (UniProt P24941); test: Inhibition of Cdk2 at 10 uM
[20] = target: Proto-oncogene tyrosine-protein kinase Src (Homo sapiens) (UniProt P12931); test: Inhibition of Src at 10 uM
[21] = target: T2, Aurora kinase A (Homo sapiens) (UniProt O14965); test: Inhibition of Aurora A at 10 uM
T2 sequence (whole entry): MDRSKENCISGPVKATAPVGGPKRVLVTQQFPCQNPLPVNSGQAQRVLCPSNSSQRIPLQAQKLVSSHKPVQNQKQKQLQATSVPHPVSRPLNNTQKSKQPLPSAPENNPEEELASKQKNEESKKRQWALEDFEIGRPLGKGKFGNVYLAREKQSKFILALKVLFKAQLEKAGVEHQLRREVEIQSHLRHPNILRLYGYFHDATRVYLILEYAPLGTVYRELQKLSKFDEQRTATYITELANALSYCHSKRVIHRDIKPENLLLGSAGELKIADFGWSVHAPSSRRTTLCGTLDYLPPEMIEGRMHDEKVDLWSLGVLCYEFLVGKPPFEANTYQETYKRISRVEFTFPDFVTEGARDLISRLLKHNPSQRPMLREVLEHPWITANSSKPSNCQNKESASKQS

[22] = target: Aurora kinase B (Homo sapiens) (UniProt Q96GD4); test: Inhibition of Aurora B at 10 uM
[23] = target: Serine/threonine-protein kinase PLK1 (Homo sapiens) (UniProt P53350); test: Inhibition of Plk1 at 10 uM
Chain of Serine/threonine-protein kinase PLK1 (Homo sapiens) (P53350 whole entry): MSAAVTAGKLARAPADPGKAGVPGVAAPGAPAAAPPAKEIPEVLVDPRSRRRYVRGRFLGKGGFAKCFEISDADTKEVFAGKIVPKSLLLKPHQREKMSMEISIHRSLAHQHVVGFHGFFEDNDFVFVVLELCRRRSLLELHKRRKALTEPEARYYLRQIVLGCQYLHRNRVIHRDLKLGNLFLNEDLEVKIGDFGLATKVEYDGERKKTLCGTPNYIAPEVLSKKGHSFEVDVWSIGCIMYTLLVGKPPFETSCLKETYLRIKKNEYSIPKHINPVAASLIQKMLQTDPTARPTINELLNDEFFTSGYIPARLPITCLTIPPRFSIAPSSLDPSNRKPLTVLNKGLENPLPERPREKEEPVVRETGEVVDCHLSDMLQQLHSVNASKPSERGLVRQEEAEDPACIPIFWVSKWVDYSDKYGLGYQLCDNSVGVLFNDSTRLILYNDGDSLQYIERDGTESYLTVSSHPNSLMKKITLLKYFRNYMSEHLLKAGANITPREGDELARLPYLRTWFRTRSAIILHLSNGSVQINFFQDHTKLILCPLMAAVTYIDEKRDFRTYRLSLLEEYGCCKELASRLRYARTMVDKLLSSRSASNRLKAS

Chain of Cyclin-dependent kinase 1 (Homo sapiens) (P06493 whole entry, looked up): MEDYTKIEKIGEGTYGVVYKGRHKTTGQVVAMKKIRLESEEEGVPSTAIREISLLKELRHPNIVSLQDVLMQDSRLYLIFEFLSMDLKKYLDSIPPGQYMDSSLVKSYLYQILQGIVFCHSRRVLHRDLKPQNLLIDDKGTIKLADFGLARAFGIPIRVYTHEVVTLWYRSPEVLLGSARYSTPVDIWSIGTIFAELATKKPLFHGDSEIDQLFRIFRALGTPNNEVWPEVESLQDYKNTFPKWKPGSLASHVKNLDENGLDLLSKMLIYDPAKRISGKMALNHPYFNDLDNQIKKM
Chain of Proto-oncogene tyrosine-protein kinase Src (Homo sapiens) (P12931 2-536 limits assumed): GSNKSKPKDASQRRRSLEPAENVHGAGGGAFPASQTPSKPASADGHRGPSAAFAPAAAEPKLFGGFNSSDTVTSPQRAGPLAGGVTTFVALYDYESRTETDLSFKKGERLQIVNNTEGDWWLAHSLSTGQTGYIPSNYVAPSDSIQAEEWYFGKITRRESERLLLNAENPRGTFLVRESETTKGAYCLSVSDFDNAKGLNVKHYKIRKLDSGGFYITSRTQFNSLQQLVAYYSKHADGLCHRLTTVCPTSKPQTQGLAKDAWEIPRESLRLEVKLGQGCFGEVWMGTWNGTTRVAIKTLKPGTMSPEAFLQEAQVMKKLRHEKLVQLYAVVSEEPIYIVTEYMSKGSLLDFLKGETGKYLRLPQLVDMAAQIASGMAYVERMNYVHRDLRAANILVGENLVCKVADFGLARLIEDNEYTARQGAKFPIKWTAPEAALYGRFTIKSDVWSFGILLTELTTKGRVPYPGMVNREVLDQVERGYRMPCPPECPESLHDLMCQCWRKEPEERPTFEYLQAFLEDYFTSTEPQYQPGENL
Chain of Fibroblast growth factor receptor 1 (Homo sapiens) (P11362 22-822 limits assumed): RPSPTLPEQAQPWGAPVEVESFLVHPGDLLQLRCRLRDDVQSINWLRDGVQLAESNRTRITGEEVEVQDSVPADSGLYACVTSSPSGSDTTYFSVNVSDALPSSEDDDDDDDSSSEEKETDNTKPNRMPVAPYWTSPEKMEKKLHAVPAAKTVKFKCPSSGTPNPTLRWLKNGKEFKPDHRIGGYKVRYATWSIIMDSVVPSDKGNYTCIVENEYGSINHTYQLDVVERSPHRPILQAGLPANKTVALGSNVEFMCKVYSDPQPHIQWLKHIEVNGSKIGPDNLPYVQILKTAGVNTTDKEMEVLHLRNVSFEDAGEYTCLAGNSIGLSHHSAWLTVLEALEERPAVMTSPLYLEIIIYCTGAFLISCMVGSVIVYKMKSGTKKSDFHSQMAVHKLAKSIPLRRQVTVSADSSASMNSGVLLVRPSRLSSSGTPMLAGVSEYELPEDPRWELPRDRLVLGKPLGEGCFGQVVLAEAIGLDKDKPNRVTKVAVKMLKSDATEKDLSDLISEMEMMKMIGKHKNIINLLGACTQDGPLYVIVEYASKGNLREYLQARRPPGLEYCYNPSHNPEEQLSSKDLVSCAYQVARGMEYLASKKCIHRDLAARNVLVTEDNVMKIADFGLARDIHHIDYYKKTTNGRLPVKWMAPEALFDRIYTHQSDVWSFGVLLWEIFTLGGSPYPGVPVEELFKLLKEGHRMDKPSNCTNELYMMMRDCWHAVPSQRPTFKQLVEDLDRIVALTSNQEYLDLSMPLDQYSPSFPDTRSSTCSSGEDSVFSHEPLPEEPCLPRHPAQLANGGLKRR
Chain of Glycogen synthase kinase-3 beta (Homo sapiens) (P49841 whole entry, looked up, the tested form may be a part): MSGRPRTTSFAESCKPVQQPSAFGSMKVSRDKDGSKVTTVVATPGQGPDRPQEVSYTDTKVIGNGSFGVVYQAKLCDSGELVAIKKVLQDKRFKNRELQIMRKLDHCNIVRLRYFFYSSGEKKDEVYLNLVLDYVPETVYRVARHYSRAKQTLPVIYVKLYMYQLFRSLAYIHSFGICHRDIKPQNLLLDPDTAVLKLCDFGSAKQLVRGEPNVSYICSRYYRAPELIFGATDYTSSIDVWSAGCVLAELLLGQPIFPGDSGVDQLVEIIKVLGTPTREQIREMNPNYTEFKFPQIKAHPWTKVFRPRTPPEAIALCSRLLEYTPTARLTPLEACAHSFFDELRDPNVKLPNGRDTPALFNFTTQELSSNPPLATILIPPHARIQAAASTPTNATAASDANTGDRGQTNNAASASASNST
Chain of Aurora kinase B (Homo sapiens) (Q96GD4 whole entry): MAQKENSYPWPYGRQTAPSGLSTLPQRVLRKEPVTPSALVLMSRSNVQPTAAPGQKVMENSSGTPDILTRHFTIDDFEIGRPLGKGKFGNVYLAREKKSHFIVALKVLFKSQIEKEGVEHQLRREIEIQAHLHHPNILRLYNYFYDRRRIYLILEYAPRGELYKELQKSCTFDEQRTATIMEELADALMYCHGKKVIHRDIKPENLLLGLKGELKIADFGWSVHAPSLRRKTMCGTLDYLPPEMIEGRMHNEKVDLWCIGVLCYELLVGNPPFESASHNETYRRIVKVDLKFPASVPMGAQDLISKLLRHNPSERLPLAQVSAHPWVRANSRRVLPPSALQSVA
Chain of Insulin receptor (Homo sapiens) (P06213 28-758 limits assumed): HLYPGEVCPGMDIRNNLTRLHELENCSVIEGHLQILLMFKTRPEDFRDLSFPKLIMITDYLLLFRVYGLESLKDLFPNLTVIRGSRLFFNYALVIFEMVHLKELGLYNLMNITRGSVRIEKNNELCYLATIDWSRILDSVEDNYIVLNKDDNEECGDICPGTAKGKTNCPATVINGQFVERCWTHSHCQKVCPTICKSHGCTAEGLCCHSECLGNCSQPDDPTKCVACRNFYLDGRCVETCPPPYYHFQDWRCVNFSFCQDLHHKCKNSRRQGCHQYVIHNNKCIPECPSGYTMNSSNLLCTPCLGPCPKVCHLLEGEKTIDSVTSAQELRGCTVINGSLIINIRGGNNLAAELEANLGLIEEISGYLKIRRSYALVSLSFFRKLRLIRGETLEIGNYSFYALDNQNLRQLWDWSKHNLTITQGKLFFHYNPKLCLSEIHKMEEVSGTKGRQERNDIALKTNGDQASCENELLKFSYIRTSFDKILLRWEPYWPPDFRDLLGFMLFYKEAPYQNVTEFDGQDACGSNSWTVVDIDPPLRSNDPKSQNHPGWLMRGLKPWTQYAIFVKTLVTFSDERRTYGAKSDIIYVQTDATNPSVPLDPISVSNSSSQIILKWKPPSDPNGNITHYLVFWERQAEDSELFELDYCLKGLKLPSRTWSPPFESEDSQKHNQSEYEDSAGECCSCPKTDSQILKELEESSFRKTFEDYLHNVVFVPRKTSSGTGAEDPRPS
Chain of Insulin receptor (Homo sapiens) (P06213 763-1382 limits assumed): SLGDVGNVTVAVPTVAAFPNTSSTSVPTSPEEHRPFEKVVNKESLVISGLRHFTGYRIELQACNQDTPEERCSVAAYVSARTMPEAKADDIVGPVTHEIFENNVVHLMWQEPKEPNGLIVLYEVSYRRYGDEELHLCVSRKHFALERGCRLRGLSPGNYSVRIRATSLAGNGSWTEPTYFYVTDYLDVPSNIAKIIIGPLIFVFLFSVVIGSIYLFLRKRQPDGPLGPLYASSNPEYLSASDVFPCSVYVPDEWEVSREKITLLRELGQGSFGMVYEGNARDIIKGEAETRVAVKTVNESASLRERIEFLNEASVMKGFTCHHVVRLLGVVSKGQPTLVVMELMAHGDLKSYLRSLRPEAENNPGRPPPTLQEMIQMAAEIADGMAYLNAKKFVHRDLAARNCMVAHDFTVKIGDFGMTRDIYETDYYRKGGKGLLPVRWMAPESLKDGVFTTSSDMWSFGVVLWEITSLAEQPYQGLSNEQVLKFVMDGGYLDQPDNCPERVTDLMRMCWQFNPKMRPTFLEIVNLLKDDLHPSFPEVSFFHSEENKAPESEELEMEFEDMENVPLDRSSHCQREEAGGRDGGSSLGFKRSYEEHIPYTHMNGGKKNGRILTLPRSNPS

IC50 [1]	IC50 [2]	IC50 [3]	Ki [4]	Ki [5]	inhibition [6]	inhibition [7]	inhibition [8]	inhibition [9]	inhibition [10]	inhibition [11]	inhibition [12]	inhibition [13]	inhibition [14]	inhibition [15]	inhibition [16]	inhibition [17]	inhibition [18]	inhibition [19]	inhibition [20]	SMILES	other results
0.11 µM	0.13 µM	0.15 µM	0.16 µM	0.14 µM	< 30%	< 30%	< 30%	< 30%	< 30%	< 30%	< 30%	< 30%	< 30%	< 30%	< 30%	< 30%	< 30%	< 30%	< 30%	CC(C)c1cccc(-n2cc(-c3ccccc3NCc3ccncc3)nn2)c1	inhibition [21]: < 30%; inhibition [22]: < 30%; inhibition [23]: < 30%
0.087 µM	0.13 µM	0.16 µM	0.12 µM	0.11 µM	< 30%	< 30%	< 30%	< 30%	< 30%	< 30%	< 30%	< 30%	< 30%	< 30%	< 30%	< 30%	< 30%	< 30%	< 30%	Clc1cccc(-n2cc(-c3ccccc3NCc3ccncc3)nn2)c1	inhibition [21]: < 30%; inhibition [22]: < 30%; inhibition [23]: < 30%
0.051 µM	0.066 µM	0.096 µM	0.09 µM	0.08 µM	< 30%	< 30%	< 30%	< 30%	< 30%	< 30%	< 30%	< 30%	< 30%	< 30%	< 30%	< 30%	< 30%	< 30%	< 30%	FC(F)(F)c1cccc(-n2cc(-c3ccccc3NCc3ccncc3)nn2)c1	inhibition [21]: < 30%; inhibition [22]: < 30%; inhibition [23]: < 30%
